Laboratory results: ChEMBL document CHEMBL1130011, “Chemical and biological studies on a series of novel (trans-(1R,2R)-, trans-(1S,2S)-, and cis-1,2-diaminocyclohexane)platinum(IV) carboxylate complexes” (J Med Chem, 1997)

Tests used:
Type in all cases: functional, organism-based
Mus musculus [1] = assay: Antitumor activity against L1210/0 leukemia cells in mice at the optimal dose of 50 mg/kg/injection (median survival time of [treated mice/control mice])
Outline: (§1)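 Male B6D2F1 (C57BL/6 × DBA/2) mice were inoculated ip with 1 × 10^5 leukemia cells on day 0. Drug was given ip on days 1, 5 and 9, prepared in water or 0.9% NaCl and administered immediately, over a dose range of 0.5–200 mg/kg/injection. Animals were monitored daily. %T/C = median survival of treated × 100/median survival of controls. Cures were mice alive at day 60.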

Mus musculus [2] = assay: Antitumor activity against L1210/0 leukemia cells in mice at the optimal dose of 200 mg/kg/injection (median survival time of [treated mice/control mice]); outline: as §1
Mus musculus [3] = assay: Antitumor activity against M5076 reticulosarcoma grown subcutaneously in mice at the optimal dose of 200 mg/kg/injection
Outline: (§2)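 Male B6D2F1 (C57BL/6 × DBA/2) mice received 1 × 10^7 M5076 cells sc on day 0. Drug was given ip on days 5, 9, 13 and 17, prepared in water or 0.9% NaCl and given immediately, over a dose range of 0.5–200 mg/kg/injection. Animals were monitored daily. Results are expressed as %T/C (median survival ratio × 100) or as tumor growth delay.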

Mus musculus [4] = assay: Antitumor activity against L1210/cisplatin leukemia cells in mice at the optimal dose of 200 mg/kg/injection (median survival time of [treated mice/control mice]); outline: as §1
Mus musculus [5] = assay: Antitumor activity against L1210/cisplatin leukemia cells in mice at the optimal dose of 75 mg/kg/injection (median survival time of [treated mice/control mice]); outline: as §1
Mus musculus [6] = assay: Antitumor activity against L1210/0 leukemia cells in mice at the optimal dose of 75 mg/kg/injection (median survival time of [treated mice/control mice]); outline: as §1
Mus musculus [7] = assay: Antitumor activity against L1210/0 leukemia cells in mice at the optimal dose of 100 mg/kg/injection (median survival time of [treated mice/control mice]); outline: as §1
Mus musculus [8] = assay: Antitumor activity against M5076 reticulosarcoma grown subcutaneously in mice at the optimal dose of 100 mg/kg/injection; outline: as §2
Mus musculus [9] = assay: Antitumor activity against L1210/cisplatin leukemia cells in mice at the optimal dose of 50 mg/kg/injection (median survival time of [treated mice/control mice]); outline: as §1
Mus musculus [10] = assay: Antitumor activity against L1210/0 leukemia cells in mice at the optimal dose of 25 mg/kg/injection (median survival time of [treated mice/control mice]); outline: as §1
Mus musculus [11] = assay: Antitumor activity against L1210/cisplatin leukemia cells in mice at the optimal dose of 25 mg/kg/injection (median survival time of [treated mice/control mice]); outline: as §1
Mus musculus [12] = assay: Antitumor activity against L1210/0 leukemia cells in mice at the optimal dose of 5 mg/kg/injection (median survival time of [treated mice/control mice]); outline: as §1
Mus musculus [13] = assay: Antitumor activity against M5076 reticulosarcoma grown subcutaneously in mice at the optimal dose of 5 mg/kg/injection; outline: as §2
Mus musculus [14] = assay: Antitumor activity against L1210/cisplatin leukemia cells in mice at the optimal dose of 5 mg/kg/injection (median survival time of [treated mice/control mice]); outline: as §1
Mus musculus [15] = assay: Antitumor activity against L1210/cisplatin leukemia cells in mice at the optimal dose of 100 mg/kg/injection (median survival time of [treated mice/control mice]); outline: as §1

“Platinum IV (trans-(1S,2S)-diaminecyclohexyl)-trans-(acetate)2 (cyclobutanecarboxylate)2” was tested, and the T/C (Mus musculus [1]) was 182%.
For “Platinum IV (trans-(1R,2R)-diaminecyclohexyl)-trans-(acetate)2 (1,1-cyclobutanedicarboxylate)”, the T/C (Mus musculus [2]) was 112%, the Tumor growth delay (Mus musculus [3]) was 15.8 days and the T/C (Mus musculus [4]) was 100%.
“Platinum IV (cis-1,2-diaminecyclohexyl)-trans-(acetate)2 (malonate)” was tested, and the T/C (Mus musculus [2]) was 206%.
For CARBOPLATIN, the T/C (Mus musculus [5]) was 111% and the T/C (Mus musculus [6]) was 147%.
“Platinum IV (trans-(1R,2R)-diaminecyclohexyl)-trans-(acetate)2” was tested, and the T/C (Mus musculus [7]) was 265%, the Tumor growth delay (Mus musculus [8]) was 19.5 days and the T/C (Mus musculus [9]) was 144%.
Work on “Platinum IV (trans-(1S,2S)-diaminecyclohexyl) (acetate)4” yielded a T/C (Mus musculus [2]) of 194%.
[Pt(O2CCH3)4(dach)]dach gave a T/C (Mus musculus [2]) of 182%.
With “Platinum IV (trans-(1R,2R)-diaminecyclohexyl)-trans-(trifluoroacetate)2 (oxalate)” the T/C (Mus musculus [9]) was 176% and the T/C (Mus musculus [1]) was over 700%.
For “Platinum IV (trans-(1R,2R)-diaminecyclohexyl)-trans-(trifluoroacetate)2 (acetate)4”, the T/C (Mus musculus [10]) was 218% and the T/C (Mus musculus [11]) was 148%.
“Platinum IV (trans-(1R,2R)-diaminecyclohexyl) (acetate)4” gave a T/C (Mus musculus [2]) of 206%.
“Platinum IV (cis-1,2-diaminecyclohexyl)-trans-(acetate)2 (oxalate)” showed a T/C (Mus musculus [7]) of 159%.
Substance “Platinum IV (trans-(1R,2R)-diaminecyclohexyl)-trans-(acetate)2 (cyclobutanecarboxylate)2” has a T/C (Mus musculus [7]) of 206% and a T/C (Mus musculus [9]) of 157%.
“Platinum IV (trans-(1R,2R)-diaminecyclohexyl)-trans-(acetate)2 (methylmalonate)” was tested, and the T/C (Mus musculus [2]) was 147%, the Tumor growth delay (Mus musculus [3]) was 21.3 days and the T/C (Mus musculus [4]) was 93%.
Substance “Platinum IV (trans-(1R,2R)-diaminecyclohexyl)-trans-(acetate)2 (oxalate)” has a T/C (Mus musculus [1]) of 171%.
With “Platinum IV (trans-(1S,2S)-diaminecyclohexyl)-trans-(acetate)2 (oxalate)” the T/C (Mus musculus [1]) was 135%.
With “Platinum IV (cis-1,2-diaminecyclohexyl)-trans-(acetate)2 (1,1-cyclobutanedicarboxylate)” the T/C (Mus musculus [2]) was 112%.
Work on CISPLATIN yielded a T/C (Mus musculus [12]) of 300%, a Tumor growth delay (Mus musculus [13]) of 16.3 days and a T/C (Mus musculus [14]) of 100%.
“Platinum IV (trans-(1R,2R)-diaminecyclohexyl)-trans-(trifluoroacetate)2 (1,1-cyclobutanedicarboxylate)” showed a T/C (Mus musculus [15]) of 205% and a T/C (Mus musculus [2]) of 253%.
